In ChEMBL document CHEMBL1795218, “Selective bone targeting 5-fluorouracil prodrugs: synthesis and preliminary biological evaluation” (Bioorg Med Chem, 2011):
Calls of active or inactive are those of the source. No cut-off for these calls is given here. Residues, ends and D or L forms follow the SMILES beside them. *: point of attachment. Acetyl(5-fluorouracil-1-yl) = O=C(Cn1cc(F)c(=O)[nH]c1=O)*; X1 = O=C(CCC(=O)*)OCn1cc(F)c(=O)[nH]c1=O

Experiments:
Hydroxyapatite [1] = assay: Binding affinity to bone mineral hydroxyapatite assessed as binding index after 0.5 hrs by UV-spectrophotometer analysis relative to 5-fluorouracil; parameters: concentration or dose not given beside the values
[2] = Prodrug activation in phosphate buffered saline at pH 7.4 assessed as 5-fluorouracil release after 60 hrs by RP-HPLC analysis; settings: buffer, pH 7.4, 60 h
How it was run: (§1)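 Conjugates incubated at 37 °C in PBS pH 7.4 or in 50% (v/v in PBS) human plasma, with a little DMSO added for solubility. Released 5-FU measured by RP-HPLC at 1.0 mL/min, detection at 256 nm, 25 °C.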

MG-63 [3] = assay: Cytotoxicity against human MG63 cells after 3 days by MTT assay; format: functional, cell-based; settings: MG-63, 72 h
How it was run: (§2)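 MG-63 or HeLa cells plated at 5×10³ cells/well. Exposed to conjugates at 1–64 µM (5-FU-equivalent), with or without human plasma, for 72 h under 5% CO₂. MTT then added for 2 h and absorbance read at 490 nm. Mean and SD of three independent experiments.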

MG-63 [4] = assay: Cytotoxicity against human MG63 cells after 3 days by MTT assay in presence of 50% human plasma; format: functional, cell-based; how it was run: as §2
[5] = Half life in mouse; format: ADME, organism-based; settings: in vivo
[6] = Apparent volume of distribution in mouse; format: ADME, organism-based; settings: in vivo, read-out: Vz
HeLa [7] = assay: Cytotoxicity against human HeLa cells after 3 days by MTT assay; format: functional, cell-based; settings: 72 h; how it was run: as §2
HeLa [8] = assay: Cytotoxicity against human HeLa cells after 3 days by MTT assay in presence of 50% human plasma; format: functional, cell-based; how it was run: as §2
[9] = AUC in mouse; format: ADME, organism-based; settings: plasma
Femur [10] = assay: Biodistribution in po dosed mouse femur after 1 hr; format: ADME, organism-based; settings: in vivo
How it was run: (§3)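 Mice dosed orally. At 1 h or 12 h, kidney, liver, femur and blood collected. Organs rinsed in cold saline, blotted, extracted with methanol, diluted and centrifuged before analysis. Mean and SD of three independent experiments.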

[11] = Prodrug activation in phosphate buffered saline at pH 7.4 assessed as 5-fluorouracil release after 5 days by RP-HPLC analysis; settings: buffer, pH 7.4, 120 h; how it was run: as §1
Femur [12] = assay: Biodistribution in po dosed mouse femur after 12 hrs; format: ADME, organism-based; settings: in vivo; how it was run: as §3
Mus musculus = species on record: Mus musculus; assay: Cmax in mouse; format: ADME, organism-based; settings: in vivo
Plasma [13] = assay: Prodrug activation in 50% human plasma assessed as 5-fluorouracil release after 5 days by RP-HPLC analysis; format: cell-free; settings: 120 h; how it was run: as §1
Plasma [14] = assay: Prodrug activation in 50% human plasma assessed as 5-fluorouracil release after 60 hrs by RP-HPLC analysis; format: cell-free; how it was run: as §1
Hydroxyapatite [15] = assay: Binding affinity to bone mineral hydroxyapatite assessed as binding index after 24 hrs by UV-spectrophotometer analysis relative to 5-fluorouracil; parameters: concentration or dose not given beside the values
How it was run: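 Hydroxyapatite (25 mg/ml) added to 5 ml conjugate solutions at 500 µg/ml (C0). Sonicated 5 min, then held in a 37 °C water bath for […] or over 24 h. Unbound conjugate read by UV at 254 nm against an absorbance–concentration calibration line. Tetracycline as positive control. Binding index given as mean ± SD, n = 3.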

Row | SMILES | Activity (Hydroxyapatite [1]) [%] | Activity [2] [%] | IC50 (MG-63 [3]) [µM] | Activity (MG-63 [4]) | half-life [5] [h] | Vd [6] [L/kg] | IC50 (HeLa [7]) [µM] | Activity (HeLa [8]) | AUC [9] [ng·h/mL] | Drug uptake (Femur [10]) | Activity [11] [%] | Drug uptake (Femur [12]) | Cmax (Mus musculus) [µg/mL] | Activity (Plasma [13]) [%] | Activity (Plasma [14]) [%] | Activity (Hydroxyapatite [15]) [%]
1 | O=C(O)C[C@H](NC(=O)[C@H](CC(=O)O)NC(=O)[C@H](CC(=O)O)NC(=O)[C@H](CC(=O)O)NC(=O)[C@H](CC(=O)O)NC(=O)[C@H](CC(=O)O)NC(=O)Cn1cc(F)c(=O)[nH]c1=O)C(=O)O ({Acetyl(5-fluorouracil-1-yl)}-DDDDDD-OH) | 31.4 | 3.2 | > 64 | Active | 4.36 | 24.1 | > 64 | Active | 76600 | Active | 5 | Active | 42400 | 60 | 47.4 | 62.7
2 | O=C(O)C[C@H](NC(=O)[C@H](CC(=O)O)NC(=O)[C@H](CC(=O)O)NC(=O)[C@H](CC(=O)O)NC(=O)[C@H](CC(=O)O)NC(=O)CCC(=O)OCn1cc(F)c(=O)[nH]c1=O)C(=O)O (X1-DDDDD-OH) | 13.4 | – | – | – | – | – | – | – | – | – | – | – | – | – | – | 25.5
3 | O=c1[nH]cc(F)c(=O)[nH]1 [FLUOROURACIL] | 0 | – | 8 | – | 4.36 | 24.1 | 4 | – | 76600 | Active | – | Active | – | – | – | 0
4 | O=C(O)C[C@H](NC(=O)[C@H](CC(=O)O)NC(=O)[C@H](CC(=O)O)NC(=O)[C@H](CC(=O)O)NC(=O)[C@H](CC(=O)O)NC(=O)[C@H](CC(=O)O)NC(=O)CCC(=O)OCn1cc(F)c(=O)[nH]c1=O)C(=O)O (X1-DDDDDD-OH) | 37.8 | – | > 64 | Active | 6.75 | 32.2 | > 64 | Active | 90100 | Active | – | Active | 51100 | 80 | 60.3 | 69.7
5 | O=C(O)C[C@H](NC(=O)[C@H](CC(=O)O)NC(=O)[C@H](CC(=O)O)NC(=O)[C@H](CC(=O)O)NC(=O)CCC(=O)OCn1cc(F)c(=O)[nH]c1=O)C(=O)O (X1-DDDD-OH) | 16.6 | – | – | – | – | – | – | – | – | – | – | – | – | – | – | 42.5
6 | O=C(O)C[C@H](NC(=O)[C@H](CC(=O)O)NC(=O)[C@H](CC(=O)O)NC(=O)[C@H](CC(=O)O)NC(=O)[C@H](CC(=O)O)NC(=O)Cn1cc(F)c(=O)[nH]c1=O)C(=O)O ({Acetyl(5-fluorouracil-1-yl)}-DDDDD-OH) | 11.6 | – | – | – | – | – | – | – | – | – | – | – | – | – | – | 19.8
7 | CN(C)[C@@H]1C(O)=C(C(N)=O)C(=O)[C@@]2(O)C(O)=C3C(=O)c4c(O)cccc4[C@@](C)(O)[C@H]3C[C@@H]12 | 24.1 | – | – | – | – | – | – | – | – | – | – | – | – | – | – | 56.2
8 | O=C(O)C[C@H](NC(=O)[C@H](CC(=O)O)NC(=O)[C@H](CC(=O)O)NC(=O)[C@H](CC(=O)O)NC(=O)Cn1cc(F)c(=O)[nH]c1=O)C(=O)O ({Acetyl(5-fluorouracil-1-yl)}-DDDD-OH) | 14.3 | – | – | – | – | – | – | – | – | – | – | – | – | – | – | 40.2
